The target of one series is T1, HlCHIL1 protein (Humulus lupulus, UniProt A0A2U7XUH7).
T1 sequence (A0A2U7XUH7 1-214): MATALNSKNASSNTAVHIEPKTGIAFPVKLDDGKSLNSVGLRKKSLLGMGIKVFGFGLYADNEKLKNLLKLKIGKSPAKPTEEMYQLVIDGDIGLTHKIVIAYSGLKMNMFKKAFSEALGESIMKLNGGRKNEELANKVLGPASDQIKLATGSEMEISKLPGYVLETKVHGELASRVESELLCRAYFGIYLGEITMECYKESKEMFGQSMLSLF
The series is described as follows: Differential scanning fluorimetry. It counts as binding. The following applies: for binding to CHIL1 protein (in words): wild-type HlCHIL1, differential scanning fluorimetry; for ΔTmmax: wild-type HlCHIL1, thermal shift dose-response. An outline of the steps: (§1)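 Purified HlCHIL protein (wild-type or point mutant), 5 μM, was mixed with Protein Thermal Shift buffer and dye. Test ligand was serially diluted from 250 μM to 0.12 μM (12 points). Melting was followed on a real-time PCR instrument. Kd and ΔTmmax were fitted from the dose–response of thermal shift against ligand concentration.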

The target in another series is T2, CHIL2 (Humulus lupulus, UniProt A0A2U7XUE3).
T2 sequence (A0A2U7XUE3 1-209): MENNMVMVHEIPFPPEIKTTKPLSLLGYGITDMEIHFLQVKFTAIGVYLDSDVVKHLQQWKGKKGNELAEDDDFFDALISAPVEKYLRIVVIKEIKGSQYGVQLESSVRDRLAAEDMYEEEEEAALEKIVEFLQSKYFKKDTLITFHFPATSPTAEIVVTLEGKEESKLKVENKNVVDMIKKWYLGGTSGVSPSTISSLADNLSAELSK
Description: Protein-metabolite interaction assay. It counts as binding. The following applies: same incubation conditions, 8 h at 4 °C.

The target in a further series is T3, CHIL1^V139F (Humulus lupulus, UniProt A0A2U7XUH7, V139F).
T3 sequence (A0A2U7XUH7 1-214 V139F): T1 sequence (A0A2U7XUH7 1-214) with V139F
Description: Differential scanning fluorimetry binding assay with CHIL1 V139F mutant. An outline of the steps:
as §1

The next series concerns the target T4, CHIL1^A143F (Humulus lupulus, UniProt A0A2U7XUH7, A143F).
T4 sequence (A0A2U7XUH7 1-214 A143F): T1 sequence (A0A2U7XUH7 1-214) with A143F
The series is described as follows: Differential scanning fluorimetry binding assay with CHIL1 A143F mutant. Conditions: thermal shift dose-response. An outline of the steps:
as §1

In another series the target is T5, CHIL1^V139F/A143F (Humulus lupulus, UniProt A0A2U7XUH7, A143F/V139F).
T5 sequence (A0A2U7XUH7 1-214 V139F/A143F): T1 sequence (A0A2U7XUH7 1-214) with V139F, A143F
The series is classed as binding. Conditions: thermal shift dose-response.

A further series addresses T6, His-tagged CHIL1 (Humulus lupulus, UniProt A0A2U7XUH7).
T6 sequence (A0A2U7XUH7 1-214): T1 sequence (A0A2U7XUH7 1-214)
Description: Protein-metabolite interaction assay. It counts as binding. An outline of the steps: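 His-tagged CHIL1 was expressed in E. coli BL21 and purified by Ni-NTA. Protein (30 μg) was incubated for 8 h at 4 °C with yeast extract (about 200 μM N/NC, 5 μM DMX) in 50 mM Tris·HCl pH 7.5 with 20% methanol. Protein was captured on MagneHis Ni beads. Bead-bound and supernatant compounds were extracted with ethyl acetate and measured by LC-QQQ-MS/MS (MRM 341.0→165.0). Beads alone were the control; n = 3.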

In another series the target is T7, CHS_H1 (Humulus lupulus, UniProt Q9FEY5).
T7 sequence (Q9FEY5 1-389): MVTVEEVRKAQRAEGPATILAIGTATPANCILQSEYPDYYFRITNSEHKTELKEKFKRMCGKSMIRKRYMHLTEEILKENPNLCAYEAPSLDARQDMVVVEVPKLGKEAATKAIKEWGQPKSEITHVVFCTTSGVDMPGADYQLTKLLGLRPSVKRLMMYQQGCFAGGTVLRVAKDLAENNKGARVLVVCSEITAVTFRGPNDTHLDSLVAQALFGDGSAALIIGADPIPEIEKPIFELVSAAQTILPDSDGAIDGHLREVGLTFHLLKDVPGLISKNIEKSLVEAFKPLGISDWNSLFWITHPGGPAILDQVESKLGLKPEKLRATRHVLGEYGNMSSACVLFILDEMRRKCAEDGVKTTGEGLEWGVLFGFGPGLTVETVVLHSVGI
The series is described as follows: In vitro chalcone synthase assay, kinetic parameters, CHS_H1 alone. The series is classed as biochemical. The following applies: 2 μg CHS_H1; other substrate fixed: 150 μM malonyl-CoA or 40 μM p-coumaroyl-CoA. An outline of the steps:
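Purified recombinant CHS_H1 (2 μg) was run in standard reactions: 50 mM Tris·HCl pH 7, 0.1 mg/mL BSA, 30 °C, 60 min. One substrate was fixed (40 μM p-coumaroyl-CoA or 150 μM malonyl-CoA) while the other was varied. Products were extracted and quantified. Apparent Km came from Hanes plots; n = 3, means ± SD.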

Residue numbers refer to the chain shown, from its start.

As usually defined, the Kd is the concentration at which binding is half-saturated. For orientation: Km means the concentration of substrate that gives half-maximal velocity.

On to `CC(C)=CCc1c(O)cc2c(c1O)C(=O)C[C@@H](c1ccc(O)cc1)O2` [6PN, 6-prenylnaringenin], for which, on HlCHIL1 protein, the “binding to CHIL1 protein (in words)” value was “no such binding could be detected”.
For `CC(C)=CCc1c(O)cc(O)c2c1O[C@H](c1ccc(O)cc1)CC2=O` [8PN, 8-prenylnaringenin], the “binding to CHIL1 protein (in words)” value at HlCHIL1 protein is on record as “no such binding could be detected”. Also, the “CHIL2-associated compound (in words)” value on CHIL2 is “no CHIL2-associated DMX or 8PN were detected”.
`CC(C)=CCc1c(O)cc(O)c(C(=O)/C=C/c2ccc(O)cc2)c1O` [DMX, demethylxanthohumol]: the results for the Kd on HlCHIL1 protein and at CHIL1^V139F were 25.1 µM and 10 µM, respectively. For the same compound, the ΔTmmax on HlCHIL1 protein was found to be 10.23 °C; on CHIL1^V139F (CHIL1^V139F, thermal shift dose-response), 10.15 °C; at CHIL1^A143F, 10.87 °C; on CHIL1^V139F/A143F, 5.26 °C. Further, the “enrichment of DMX levels by CHIL1 protein (bound vs solution)” value on His-tagged CHIL1 (incubation 8 h at 4 °C with yeast extract (DMX/6PN/8PN)) is recorded as 14.2 fold. Besides, on His-tagged CHIL1 (incubation 8 h at 4 °C, n = 3), the “ratio of (DMX)/(total DMX) in CHIL1-bound chemical mixture” value is reported as 19.7%. The “ratio of (DMX)/(total DMX) in solution” value at His-tagged CHIL1 (supernatant, incubation 8 h at 4 °C) stood at 1.39%. Besides, the “CHIL2-associated compound (in words)” value at CHIL2 is on record as “no CHIL2-associated DMX or 8PN were detected”.
As for `CC(C)(COP(=O)(O)OP(=O)(O)OC[C@H]1O[C@@H](n2cnc3c(N)ncnc32)[C@H](O)[C@@H]1OP(=O)(O)O)[C@@H](O)C(=O)NCCC(=O)NCCSC(=O)CC(=O)O` [Malonyl-CoA], at CHS_H1, the Kcat came out at 0.24 ± 0.03 s^−1 × 10^−3 and the Michaelis constant (Km) came out at 10.1 ± 2.99 µM.
On to `O=C1C[C@@H](c2ccc(O)cc2)Oc2cc(O)cc(O)c21` [N, naringenin], for which the “binding to CHIL1 protein (in words)” value on HlCHIL1 protein is “no such binding could be detected”.
Same read-out and setting: then `COc1cc(O)c(CC=C(C)C)c(O)c1C(=O)/C=C/c1ccc(O)cc1` [XN, 3′-prenyl-6′-O-methylchalconaringenin], with “no such binding could be detected”.
With `CCCCCCCCCCCC(=O)O` [lauric acid], the ΔTmmax on HlCHIL1 protein turned out to be 5.0 °C.
For the compound `CCCCCCCCCCCCCC(=O)O` [myristic acid], on HlCHIL1 protein, binding was put at a Kd of 3.45 µM and the ΔTmmax was determined as 3.55 °C.
Regarding `CC(C)(COP(=O)(O)OP(=O)(O)OC[C@H]1O[C@@H](n2cnc3c(N)ncnc32)[C@H](O)[C@@H]1OP(=O)(O)O)[C@@H](O)C(=O)NCCC(=O)NCCSC(=O)/C=C/c1ccc(O)cc1` [p-Coumaroyl-CoA], at CHS_H1, the Kcat was found to be 0.21 ± 0.02 s^−1 × 10^−3 and the Km amounted to 4.82 ± 0.99 µM.

Source of the values: article PMC5984530 (Proceedings of the National Academy of Sciences of the …, 2018).
